Laboratory results from ChEMBL document CHEMBL2321719, “Discovery of novel α₁-adrenoceptor ligands based on the antipsychotic sertindole suitable for labeling as PET ligands” (Bioorg Med Chem, 2013).

Columns and labels:
D(2) dopamine receptor = D(2) dopamine receptor (Homo sapiens, UniProt P14416); experiment: Displacement of [3H]spiperone from human dopamine D2 receptor expressed in CHO cells after 30 mins by scintillation counting analysis; format: cell-based
[1] = target: T1, Alpha-1A adrenergic receptor (Bos taurus, UniProt P18130); experiment: Displacement of [3H]prazosine from bovine alpha1A adrenoceptor expressed in BHK cells after 20 mins by scintillation counting analysis; format: cell-based
T1 sequence (P18130 whole entry): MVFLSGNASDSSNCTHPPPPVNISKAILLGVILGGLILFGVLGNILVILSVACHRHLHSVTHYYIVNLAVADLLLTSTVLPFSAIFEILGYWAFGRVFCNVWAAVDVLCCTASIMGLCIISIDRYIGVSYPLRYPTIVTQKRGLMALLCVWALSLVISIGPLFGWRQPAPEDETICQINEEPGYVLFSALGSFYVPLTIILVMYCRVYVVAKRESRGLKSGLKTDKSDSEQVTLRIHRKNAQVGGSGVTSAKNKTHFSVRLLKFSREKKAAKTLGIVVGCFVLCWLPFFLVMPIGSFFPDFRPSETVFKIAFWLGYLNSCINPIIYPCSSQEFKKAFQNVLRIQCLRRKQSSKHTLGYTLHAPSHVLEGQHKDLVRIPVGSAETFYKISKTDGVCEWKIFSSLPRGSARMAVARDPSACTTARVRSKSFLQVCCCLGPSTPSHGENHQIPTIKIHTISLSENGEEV

[2] = Selectivity ratio of Ki for human dopamine D2 receptor to Ki for bovine alpha1A adrenoceptor
Outline: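 D2: human receptor in CHO membranes, 0.1 nM [3H]spiperone, 50 mM Tris pH 7.4, nonspecific binding with haloperidol, 30 min at 37 °C. Both used GF/B filtration, ≥2 ten-point curves and Cheng–Prusoff.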

[3] = Apparent permeability across apical to basolateral side in human Caco2 cells at 1 to 20 uM by LC-MS/MS analysis; format: ADME, cell-based; conditions: Caco-2
Outline: (§1)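 Caco-2 monolayers were grown on permeable filters for 21–28 days. A 2 mM DMSO stock was diluted in Hanks-Hepes buffer, pH 7.4, and added to the apical (A–B) or basolateral (B–A) side. The receiver side was sampled over 240 min and topped up with fresh buffer, then analysed by LC–MS/MS. […] Efflux ratio = Papp(B–A)/Papp(A–B).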

[4] = Ratio of drug level in brain to plasma in rat at 1 hr; format: ADME, cell-free; conditions: brain and plasma, read-out: BPR
[5] = Ratio of drug level in brain to plasma at steady state in rat at 1000 ng/g after 5 hrs; format: ADME, cell-free; conditions: brain and plasma, read-out: BPR
Outline: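 Steady-state rat brain/plasma ratio was estimated from equilibrium-dialysis free fractions (spike 1000 ng/g, 5 h, 37 °C, LC–MS/MS) as fu,plasma/fu,brain. This assumes passive distribution, with equal unbound concentrations in brain and plasma.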

[6] = Unbound fraction in rat brain at 1000 ng/g after 5 hrs by equilibrium dialysis method; format: ADME, tissue-based
Outline: (§2)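 Free fraction was measured by 96-well equilibrium dialysis through 3 kDa membranes. Plasma was diluted 1:1 with PBS; rat brain was sonicated on ice to 1:2 brain:PBS. Matrices were spiked at 1000 ng/g (n = 6) and dialysed against PBS for 5 h at 37 °C. Samples were read by LC–MS/MS, and fu was calculated per Kalvass–Maurer with correction for brain dilution.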

[7] = Unbound fraction in rat plasma at 1000 ng/g after 5 hrs by equilibrium dialysis method; format: ADME, cell-free; outline: as §2
[8] = Efflux ratio of apparent permeability from basolateral to apical side over apical to basolateral side in human Caco2 cells at 1 to 20 uM; format: ADME, cell-based; conditions: Caco-2; outline: as §1
[9] = Unbound fraction in human plasma at 1000 ng/g after 5 hrs by equilibrium dialysis method; format: ADME, cell-free; outline: as §2
[10] = Unbound fraction in cynomolgus monkey plasma at 1000 ng/g after 5 hrs by equilibrium dialysis method; format: ADME, cell-free, Macaca fascicularis; outline: as §2
[11] = target: 5-hydroxytryptamine receptor 2A (Homo sapiens, UniProt P28223); experiment: Binding affinity to 5-HT2A receptor (unknown origin) by radioligand displacement assay
Sequence of 5-hydroxytryptamine receptor 2A (P28223 whole entry): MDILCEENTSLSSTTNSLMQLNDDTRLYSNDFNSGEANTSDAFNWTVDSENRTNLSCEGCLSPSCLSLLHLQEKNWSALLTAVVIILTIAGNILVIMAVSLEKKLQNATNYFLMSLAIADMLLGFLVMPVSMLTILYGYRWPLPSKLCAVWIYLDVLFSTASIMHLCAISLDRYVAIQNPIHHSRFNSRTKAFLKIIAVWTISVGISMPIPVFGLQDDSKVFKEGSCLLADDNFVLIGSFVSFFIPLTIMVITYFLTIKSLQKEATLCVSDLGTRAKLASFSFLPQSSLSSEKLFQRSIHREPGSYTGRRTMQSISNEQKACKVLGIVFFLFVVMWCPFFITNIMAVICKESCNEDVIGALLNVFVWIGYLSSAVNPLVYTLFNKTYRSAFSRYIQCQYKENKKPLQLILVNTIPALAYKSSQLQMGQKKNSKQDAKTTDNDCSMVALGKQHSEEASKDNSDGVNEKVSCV
Outline: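 This external human 5-HT2A binding assay (Cerep) tested compounds at two concentrations, one of them 100 nM. Ki was derived from a single run, so the error is unknown.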

[12] = target: T2, Alpha-1D adrenergic receptor (Rattus norvegicus, UniProt P23944); experiment: Displacement of [3H]prazosine from rat alpha1D adrenoceptor expressed in CHO cells after 20 mins by scintillation counting analysis; format: cell-based
T2 sequence (P23944 whole entry): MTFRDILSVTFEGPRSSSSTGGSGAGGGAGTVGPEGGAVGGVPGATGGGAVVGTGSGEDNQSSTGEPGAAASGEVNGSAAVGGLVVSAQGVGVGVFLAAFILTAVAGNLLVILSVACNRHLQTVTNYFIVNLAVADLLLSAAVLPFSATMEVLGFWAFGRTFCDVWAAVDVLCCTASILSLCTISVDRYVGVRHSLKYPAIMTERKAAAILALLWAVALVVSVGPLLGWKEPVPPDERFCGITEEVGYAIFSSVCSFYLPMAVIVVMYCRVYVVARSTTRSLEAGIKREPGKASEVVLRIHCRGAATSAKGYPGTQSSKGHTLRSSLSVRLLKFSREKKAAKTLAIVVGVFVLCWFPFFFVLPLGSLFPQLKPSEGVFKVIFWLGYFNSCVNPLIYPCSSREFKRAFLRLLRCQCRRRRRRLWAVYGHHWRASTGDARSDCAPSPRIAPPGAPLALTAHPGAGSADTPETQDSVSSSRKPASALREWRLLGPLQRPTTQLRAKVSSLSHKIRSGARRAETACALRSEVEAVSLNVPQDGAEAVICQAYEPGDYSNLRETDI

[13] = Efflux ratio of apparent permeability from basolateral to apical side over apical to basolateral side in human Caco2 cells at 20 uM; format: ADME, cell-based; conditions: Caco-2
Outline: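 Caco-2 monolayers grown 21–28 days on permeable filters; 2 mM DMSO stock diluted in Hanks-Hepes buffer, pH 7.4, and added to the apical (A–B) or basolateral (B–A) chamber. The opposite chamber was sampled over 240 min, with buffer replaced, and analysed by LC–MS/MS. Papp = dQ/dt × 1/(A × C0), with area 1.1 cm²; ratio = Papp(B–A)/Papp(A–B); N = 2.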

[14] = target: T3, Alpha-1B adrenergic receptor (Mesocricetus auratus, UniProt P18841); experiment: Displacement of [3H]prazosine from hamster alpha1B adrenoceptor expressed in Rat1 cells after 20 mins by scintillation counting analysis; format: cell-based
T3 sequence (P18841 whole entry): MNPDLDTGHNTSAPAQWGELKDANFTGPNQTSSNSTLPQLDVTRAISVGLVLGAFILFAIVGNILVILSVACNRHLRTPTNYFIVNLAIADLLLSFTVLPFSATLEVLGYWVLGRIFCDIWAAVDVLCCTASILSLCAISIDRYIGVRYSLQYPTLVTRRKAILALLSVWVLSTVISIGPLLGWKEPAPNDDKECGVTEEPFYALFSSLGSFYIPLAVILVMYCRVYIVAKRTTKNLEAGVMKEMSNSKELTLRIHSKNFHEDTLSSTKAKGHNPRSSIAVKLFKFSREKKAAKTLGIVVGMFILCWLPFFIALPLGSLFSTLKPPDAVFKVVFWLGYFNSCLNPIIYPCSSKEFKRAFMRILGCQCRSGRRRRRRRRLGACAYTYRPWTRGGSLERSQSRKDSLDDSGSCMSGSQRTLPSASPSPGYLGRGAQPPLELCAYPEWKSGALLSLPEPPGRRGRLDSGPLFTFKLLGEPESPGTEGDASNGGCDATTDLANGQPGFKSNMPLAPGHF

[15] = Apparent permeability across apical to basolateral side in human Caco2 cells at 20 uM by LC-MS/MS analysis; format: ADME, cell-based; conditions: Caco-2; outline: as §1
[16] = Unbound fraction in rhesus monkey plasma at 1000 ng/g after 5 hrs by equilibrium dialysis method; format: ADME, cell-free, Macaca mulatta; outline: as §2
[17] = target: 5-hydroxytryptamine receptor 6 (Homo sapiens, UniProt P50406); experiment: Displacement of [3H]LSD from human 5-HT6 receptor expressed in human HeLa cells after 60 mins by scintillation counting analysis; format: cell-based
Sequence of 5-hydroxytryptamine receptor 6 (P50406 whole entry): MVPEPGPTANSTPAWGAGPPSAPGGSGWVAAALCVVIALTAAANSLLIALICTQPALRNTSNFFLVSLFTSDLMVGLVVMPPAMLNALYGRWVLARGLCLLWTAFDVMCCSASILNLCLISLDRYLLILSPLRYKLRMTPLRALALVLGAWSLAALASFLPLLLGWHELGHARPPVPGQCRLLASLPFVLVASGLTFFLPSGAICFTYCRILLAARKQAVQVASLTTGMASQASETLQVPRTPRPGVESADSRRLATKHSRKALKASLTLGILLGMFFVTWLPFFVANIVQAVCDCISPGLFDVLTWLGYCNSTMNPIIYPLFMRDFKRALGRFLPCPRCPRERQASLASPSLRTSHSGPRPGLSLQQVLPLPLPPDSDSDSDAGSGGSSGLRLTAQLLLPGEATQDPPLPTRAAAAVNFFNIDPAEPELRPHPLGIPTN
Outline: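 HeLa cells expressing human 5-HT6 were homogenised in 50 mM Tris, pH 7.4. Binding used 50 mM Tris, pH 7.7, and 1 nM [3H]LSD, with nonspecific binding taken with an indolylpiperidine 5-HT6 ligand. Incubation was 60 min at 22 °C, followed by GF/B filtration and scintillation counting. Ki came from ≥2 ten-point curves, via Cheng–Prusoff.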

[18] = target: 5-hydroxytryptamine receptor 1B (Homo sapiens, UniProt P28222); experiment: Displacement of [3H]CT from human 5-HT1B receptor expressed in human HeLa cells after 60 mins by scintillation counting analysis; format: cell-based
Sequence of 5-hydroxytryptamine receptor 1B (P28222 whole entry): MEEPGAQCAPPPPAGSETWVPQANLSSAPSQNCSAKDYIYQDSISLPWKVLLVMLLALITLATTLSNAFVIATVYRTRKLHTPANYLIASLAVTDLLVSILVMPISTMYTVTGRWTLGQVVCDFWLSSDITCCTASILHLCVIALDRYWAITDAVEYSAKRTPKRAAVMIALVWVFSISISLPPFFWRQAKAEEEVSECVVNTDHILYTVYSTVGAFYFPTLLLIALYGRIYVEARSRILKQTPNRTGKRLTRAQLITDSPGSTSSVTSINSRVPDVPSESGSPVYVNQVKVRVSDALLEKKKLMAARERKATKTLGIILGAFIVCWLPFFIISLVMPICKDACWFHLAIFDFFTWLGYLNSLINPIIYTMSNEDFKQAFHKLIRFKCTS
Outline: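 Membranes from HeLa cells expressing human 5-HT1B were prepared in ice-cold 50 mM Tris, pH 7.4. The assay ran in 50 mM Tris, pH 7.7, with 0.8 mg/mL WGA SPA beads and 1.5 nM [3H]CT, for 60 min at room temperature, read by scintillation counting. Nonspecific binding was taken with 5-HT creatinine sulphate. Ki came from ≥2 ten-point curves spanning 4 decades, via Cheng–Prusoff.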

Sequence of D(2) dopamine receptor (P14416 whole entry): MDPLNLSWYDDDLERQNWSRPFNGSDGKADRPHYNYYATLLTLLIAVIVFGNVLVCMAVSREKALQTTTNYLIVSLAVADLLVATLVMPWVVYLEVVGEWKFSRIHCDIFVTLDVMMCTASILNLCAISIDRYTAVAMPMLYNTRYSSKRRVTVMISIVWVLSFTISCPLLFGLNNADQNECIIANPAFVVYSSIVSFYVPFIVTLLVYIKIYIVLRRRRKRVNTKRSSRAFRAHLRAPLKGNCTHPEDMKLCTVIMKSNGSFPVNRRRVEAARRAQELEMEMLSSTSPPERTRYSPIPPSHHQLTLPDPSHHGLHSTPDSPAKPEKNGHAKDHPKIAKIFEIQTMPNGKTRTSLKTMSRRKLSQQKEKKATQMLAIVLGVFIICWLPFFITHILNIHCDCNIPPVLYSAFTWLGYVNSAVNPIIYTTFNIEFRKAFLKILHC

## CN1CCC(c2cn(-c3ccncc3)c3ccc(-c4cnn(C)c4)cc23)CC1
D(2) dopamine receptor
  Ki: 6400 nM
[1]
  Ki: 38 nM
[2]
  Ratio Ki: 168

## CN1CCC(c2cn(-c3ccc(F)cc3)c3ccc(-c4ccn(C)n4)cc23)CC1
D(2) dopamine receptor
  Ki: 160 nM
[1]
  Ki: 0.54 nM
[2]
  Ratio Ki: 296

## CN1CCC(c2cn(-c3ccc(F)cc3)c3ccc(-c4ccncc4)cc23)CC1
D(2) dopamine receptor
  Ki: 27 nM
[1]
  Ki: 10 nM
[2]
  Ratio Ki: 3

## CN1CCC(c2cn(-c3ccncc3)c3ccc(-c4cncnc4)cc23)CC1
D(2) dopamine receptor
  Ki: 830 nM
[1]
  Ki: 19 nM
[2]
  Ratio Ki: 44

## CN1CCC(c2cn(-c3ccc(F)cc3)c3ccc(-c4cccnc4)cc23)CC1
D(2) dopamine receptor
  Ki: 76 nM
[1]
  Ki: 2.3 nM
[2]
  Ratio Ki: 33

## Cn1nnc(-c2ccc3c(c2)c(C2CCN(CCN4CCNC4=O)CC2)cn3-c2ccc(F)cc2)n1
[3]
  Papp A→B at up to 20 µM: 12 ×10⁻⁶ cm/s
[4]
  Kp at 1 h: 0.26
[5]
  Kp at 5 h, 1000 ng/g: 6.3
[6]
  fraction unbound at 5 h, 1000 ng/g: 0.0035
[7]
  fraction unbound at 5 h, 1000 ng/g: 0.022

## Cn1cc(-c2ccc3c(c2)c(C2CCN(CCN4CCNC4=O)CC2)cn3-c2ccc(F)cc2)nn1
[3]
  Papp A→B at up to 20 µM: 5 ×10⁻⁶ cm/s
[4]
  Kp at 1 h: > 0.05
[5]
  Kp at 5 h, 1000 ng/g: 8.9
[6]
  fraction unbound at 5 h, 1000 ng/g: 0.0081
[7]
  fraction unbound at 5 h, 1000 ng/g: 0.072

## CN1CCC(c2cn(-c3ccc(F)cc3)c3ccc(-c4cnn(C)c4)cc23)CC1
D(2) dopamine receptor
  Ki: 150 nM
[1]
  Ki: 2.7 nM
[2]
  Ratio Ki: 56

## COc1ccccc1N1CCN(CCN(C(=O)C2CCCCC2)c2ccccn2)CC1 [WAY-100,635]
[3]
  Papp A→B at up to 20 µM: 38 ×10⁻⁶ cm/s
[4]
  Kp at 1 h: 1.7
[5]
  Kp at 5 h, 1000 ng/g: 1.2
[6]
  fraction unbound at 5 h, 1000 ng/g: 0.084
[7]
  fraction unbound at 5 h, 1000 ng/g: 0.1
[8]
  efflux ratio at up to 20 µM: 0.9

## CN1CCC(c2cn(-c3ccncc3)c3ccc(-c4ccnn4C)cc23)CC1
D(2) dopamine receptor
  Ki: 880 nM
[1]
  Ki: 19 nM
[2]
  Ratio Ki: 46

## CN1CCC(c2cn(-c3ccc(F)cc3)c3ccc(-c4ccnn4C)cc23)CC1
D(2) dopamine receptor
  Ki: 15 nM
[1]
  Ki: 0.32 nM
[2]
  Ratio Ki: 47

## CN1CCC(c2cn(-c3ccc(F)cc3)c3ccc(-c4nnn(C)n4)cc23)CC1
D(2) dopamine receptor
  Ki: 69 nM
[1]
  Ki: 0.28 nM
[2]
  Ratio Ki: 246

## CN1CCC(c2cn(-c3ccc(F)cc3)c3ccc(-c4ncn(C)n4)cc23)CC1
D(2) dopamine receptor
  Ki: 220 nM
[5]
  Kp at 5 h, 1000 ng/g: 37
[9]
  fraction unbound at 5 h, 1000 ng/g: 0.17
[10]
  fraction unbound at 5 h, 1000 ng/g: 0.16
[6]
  fraction unbound at 5 h, 1000 ng/g: 0.002
[1]
  Ki: 0.16 nM
[11]
  Ki: 89 nM
[12]
  Ki: 15 nM
[2]
  Ratio Ki: 1380
[13]
  efflux ratio at 20 µM: 0.7
[14]
  Ki: 6.4 nM
[15]
  Papp A→B at 20 µM: 18 ×10⁻⁶ cm/s
[7]
  fraction unbound at 5 h, 1000 ng/g: 0.074
[16]
  fraction unbound at 5 h, 1000 ng/g: 0.18

## CN1CCC(c2cn(-c3ccc(F)cc3)c3ccc(-c4cncnc4)cc23)CC1
[5]
  Kp at 5 h, 1000 ng/g: 35
[9]
  fraction unbound at 5 h, 1000 ng/g: 0.096
[10]
  fraction unbound at 5 h, 1000 ng/g: 0.1
[6]
  fraction unbound at 5 h, 1000 ng/g: 0.0025
[15]
  Papp A→B at 20 µM: 13 ×10⁻⁶ cm/s
[17]
  Ki: 16 nM
[18]
  Ki: 13 nM
[7]
  fraction unbound at 5 h, 1000 ng/g: 0.088
[16]
  fraction unbound at 5 h, 1000 ng/g: 0.13

## CN1CCC(c2cn(-c3ccncc3)c3ccc(-c4ccncc4)cc23)CC1
D(2) dopamine receptor
  Ki: 260 nM
[1]
  Ki: 24 nM
[2]
  Ratio Ki: 11

## CCN1CCC[C@H]1CNC(=O)c1c(O)c(Cl)cc(Cl)c1OC [RACLOPRIDE]
[3]
  Papp A→B at up to 20 µM: 66 ×10⁻⁶ cm/s
[4]
  Kp at 1 h: 6.4
[5]
  Kp at 5 h, 1000 ng/g: 3.4
[6]
  fraction unbound at 5 h, 1000 ng/g: 0.08
[7]
  fraction unbound at 5 h, 1000 ng/g: 0.27
[8]
  efflux ratio at up to 20 µM: 0.5

## CN1CCC(c2cn(-c3ccncc3)c3ccc(-c4cccnc4)cc23)CC1
D(2) dopamine receptor
  Ki: 1100 nM
[1]
  Ki: 22 nM
[2]
  Ratio Ki: 50
